The values below come from ChEMBL document CHEMBL1122612, “7-(Ethoxycarbonyl)-6,8-dimethyl-2-phenyl-1(2H)-phthalazinone derivatives: synthesis and inhibitory effects on platelet aggregation” (J Med Chem, 1984).

Each structure is given as a SMILES string.

By IC50 is commonly meant the midpoint of a concentration-inhibition curve.

For the first test, the species on record is Oryctolagus cuniculus. Briefly: Inhibition of arachidonic acid induced platelet aggregation in rabbit platelet rich plasma. In kind it is functional. The following applies: read-out: ED50 (the source's name). The method in brief: (§1)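 Rabbit blood drawn from the carotid artery (pentobarbital anaesthesia, 35 mg/kg iv) into 3.8% sodium citrate (1/10 volume). PRP obtained by spinning at 150g for 15 min; 3.5-4.5 × 10^5 platelets/μL. Compound in Me2SO (≤0.5% final) preincubated 3 min at 37 °C with 1200 rpm stirring. Aggregation then started with 137 μM AA (final) and read turbidimetrically. Inhibition = maximum deflection relative to vehicle; ED50 range from three experiments.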
On to `CCOC(=O)c1c(C)cc2cnn(-c3ccc(C(=O)O)cc3)c(=O)c2c1C`, for which the EC50 is at least 50 µM. Turning to `COc1ccc(-n2ncc3cc(OC)c(OC)cc3c2=O)cc1`, the EC50 was at least 100 µM. With `COc1ccc(-n2ncc3cc(OC)c(OC)cc3c2=O)cc1OC`, the EC50 was at least 100 µM.

With `COc1cc2cnn(-c3ccccc3Cl)c(=O)c2cc1OC`, the EC50 was at least 100 µM. On the same count and under the same terms, the figure for `CCOC(=O)c1c(C)cc2cnn(-c3ccc(C)c(Cl)c3)c(=O)c2c1C` is at least 50 µM. Same read-out and setting: the figure for `CCOC(=O)c1c(C)cc2cnn(-c3ccc([N+](=O)[O-])cc3)c(=O)c2c1C` is at least 50 µM; for `COc1cc2cnn(-c3ccccc3)c(=O)c2cc1OC` it is at least 100 µM; for `CCOC(=O)c1c(C)cc2cnn(-c3ccc(F)cc3)c(=O)c2c1C` it is at least 50 µM. The same measure, in the same setting: for `CCOC(=O)c1c(C)cc2cnn(-c3ccc(S(C)(=O)=O)cc3)c(=O)c2c1C` the value was at least 50 µM; for `CCOC(=O)c1c(C)cc2cnn(-c3cccc(OC)c3)c(=O)c2c1C`, at least 50 µM. Take `CCOC(=O)c1c(C)cc2cnn(-c3ccc(OC)c(OC)c3)c(=O)c2c1C`: the EC50 is at least 50 µM. Still for that read-out and setting: the figure for `CCOC(=O)c1c(C)cc2cnn(-c3ccc(NC(C)=O)cc3)c(=O)c2c1C` is at least 50 µM; for `CCOC(=O)c1ccc(-n2ncc3cc(C)c(C(=O)OCC)c(C)c3c2=O)cc1` it is at least 50 µM.

For the next test, the species on record is Oryctolagus cuniculus. In words: Inhibition of arachidonic acid induced platelet aggregation in rabbit platelet rich plasma, range 25-50. The format is functional. The following applies: read-out: ED50 (the source's name). The method in brief:
as §1
For `CCOC(=O)c1c(C)cc2cnn(-c3ccc(O)cc3)c(=O)c2c1C`, the EC50 worked out at 25 µM. On the same count and under the same terms, for `CCOC(=O)c1c(C)cc2cnn(-c3ccc(C)cc3)c(=O)c2c1C` the value was 25 µM.

The species entered for the next test is Oryctolagus cuniculus. In words: Inhibition of arachidonic acid induced platelet aggregation in rabbit platelet rich plasma, range 5-10. The format is functional. The following applies: read-out: ED50 (the source's name). The procedure, abridged: as §1
On to `CCOC(=O)c1c(C)cc2cnn(-c3ccccc3C)c(=O)c2c1C`, for which the EC50 is 5 µM.

In the case of `CCOC(=O)c1c(C)cc2cnn(-c3ccc(OC)cc3)c(=O)c2c1C`, the EC50 was determined as 5 µM.

Another test is filed under the species Oryctolagus cuniculus. In words: Inhibition of arachidonic acid induced platelet aggregation in rabbit platelet rich plasma, range 50-100. The format is functional. The following applies: read-out: ED50 (the source's name). The method in brief:
as §1
As for `CCOC(=O)c1c(C)cc2cnn(-c3cccc(C)c3)c(=O)c2c1C`, the EC50 is 50 µM.

Tested on in another test: not listed separately
Briefly: Inhibition of human platelet cAMP Phosphodiesterase. In kind it is functional.
Conditions: not given
The procedure, abridged:
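Low-Km cAMP phosphodiesterase from human platelets, prepared and assayed per an earlier method. Result expressed as IC50, the μM concentration inhibiting enzyme activity by 50%.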
In turn, `CCOC(=O)c1c(C)cc2cnn(-c3ccccc3Cl)c(=O)c2c1C` gave an IC50 of 34 µM. Still for that read-out and setting: for `COc1ccc(Cc2nccc3cc(OC)c(OC)cc23)cc1OC` [PAPAVERINE] the value was 0.55 µM; for `CCOC(=O)c1c(C)cc2cnn(-c3ccccc3)c(=O)c2c1C`, 10 µM.

The species entered for the next test is Oryctolagus cuniculus. Briefly: Inhibition of arachidonic acid induced platelet aggregation in rabbit platelet rich plasma, range 2-5. The format is functional. The following applies: read-out: ED50 (the source's name). The procedure, abridged: as §1
As for `CCOC(=O)c1c(C)cc2cnn(-c3ccccc3F)c(=O)c2c1C`, the EC50 amounted to 2 µM. On the same count and under the same terms, for `CCOC(=O)c1c(C)cc2cnn(-c3ccccc3Cl)c(=O)c2c1C` the value was 2 µM; for `CCOC(=O)c1c(C)cc2cnn(-c3ccccc3)c(=O)c2c1C`, 2 µM; for `CCOC(=O)c1c(C)cc2cnn(-c3ccc(N)cc3)c(=O)c2c1C`, 2 µM.
